Measurements from ChEMBL document CHEMBL4725418, “Design, Synthesis, and Structure-Activity Relationship Studies of Dual Inhibitors of Soluble Epoxide Hydrolase and 5-Lipoxygenase” (J Med Chem, 2020).
Converted amounts (≈) assume the structure as drawn. The source made the active and inactive calls. The rule behind the calls is not given here.

How the values were obtained:
[1] = Half life in Swiss CD-1 mouse at 3 mg/kg, po administered as single dose by LC-MS analysis; format: ADME, organism-based; conditions: in vivo
Summary of the method: (§1)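 Male Swiss CD-1 mice received a single oral dose of 3 mg/kg in 1% methylcellulose/Tween80 (99:1); nine mice treated, three vehicle controls, three mice per time point. Serum analyzed by LC-MS for concentration–time profile.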

[2] = Tmax in Swiss CD-1 mouse at 3 mg/kg, po administered as single dose by LC-MS analysis; format: ADME, organism-based; conditions: in vivo; summary of the method: as §1
[3] = target: T1, Bifunctional epoxide hydrolase 2 (Homo sapiens, UniProt P34913); test: Inhibition of human sEH (1 to 555 residues) expressed in Escherichia coli BL21-(DE3) using PHOME substrate incubated for 30 to 45 mins by fluorescence based assay
T1 sequence (P34913 whole entry): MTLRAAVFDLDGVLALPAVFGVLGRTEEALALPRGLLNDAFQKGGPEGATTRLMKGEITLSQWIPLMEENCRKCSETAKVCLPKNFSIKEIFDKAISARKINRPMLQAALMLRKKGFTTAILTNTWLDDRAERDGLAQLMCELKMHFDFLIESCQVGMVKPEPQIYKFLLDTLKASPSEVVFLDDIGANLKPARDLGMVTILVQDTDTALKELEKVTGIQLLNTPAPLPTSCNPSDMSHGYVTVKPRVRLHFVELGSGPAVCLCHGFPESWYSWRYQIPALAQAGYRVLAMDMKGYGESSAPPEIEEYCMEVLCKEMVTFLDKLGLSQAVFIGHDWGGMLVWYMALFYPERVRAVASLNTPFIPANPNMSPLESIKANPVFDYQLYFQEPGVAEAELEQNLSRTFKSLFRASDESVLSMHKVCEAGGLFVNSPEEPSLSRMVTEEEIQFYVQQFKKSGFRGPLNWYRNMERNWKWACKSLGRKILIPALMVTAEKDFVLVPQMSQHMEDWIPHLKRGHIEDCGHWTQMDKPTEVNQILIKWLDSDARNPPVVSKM

[4] = target: T2, Polyunsaturated fatty acid 5-lipoxygenase (Homo sapiens, UniProt P09917); test: Inhibition of 5-LOX (unknown origin) expressed in Escherichia coli BL21-(DE3) pre-incubated for 15 mins before AA substrate addition and measured after 10 mins by HPLC/UV assay
T2 sequence (P09917 whole entry): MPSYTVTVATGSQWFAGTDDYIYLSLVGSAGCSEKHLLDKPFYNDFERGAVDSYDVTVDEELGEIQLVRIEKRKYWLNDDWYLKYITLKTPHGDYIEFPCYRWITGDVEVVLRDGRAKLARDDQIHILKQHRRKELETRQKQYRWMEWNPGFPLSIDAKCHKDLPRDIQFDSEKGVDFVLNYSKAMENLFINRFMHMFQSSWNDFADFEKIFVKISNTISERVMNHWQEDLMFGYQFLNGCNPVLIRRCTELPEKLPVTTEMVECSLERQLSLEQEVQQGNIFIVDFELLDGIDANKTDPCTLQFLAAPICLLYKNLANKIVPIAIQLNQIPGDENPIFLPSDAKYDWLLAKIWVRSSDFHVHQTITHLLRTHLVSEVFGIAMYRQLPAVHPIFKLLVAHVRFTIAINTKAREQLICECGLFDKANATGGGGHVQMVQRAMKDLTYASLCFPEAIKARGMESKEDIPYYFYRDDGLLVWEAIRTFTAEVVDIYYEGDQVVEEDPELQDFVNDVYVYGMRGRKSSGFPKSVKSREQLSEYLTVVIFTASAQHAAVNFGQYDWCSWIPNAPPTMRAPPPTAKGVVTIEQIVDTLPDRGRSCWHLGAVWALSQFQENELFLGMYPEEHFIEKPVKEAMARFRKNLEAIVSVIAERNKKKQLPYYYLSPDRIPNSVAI
Summary of the method: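 Recombinant 5-LOX activity measured with arachidonic acid as substrate; product formation monitored by HPLC. IC50 from at least three independent determinations (n ≥ 3), reported with 95% confidence interval.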

[5] = Metabolic stability in rat liver microsomes assessed as compound remaining after 60 mins; format: ADME, Microsome; conditions: read-out: Stabilty
Summary of the method: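 Compound incubated with rat liver microsomes for 60 min; percent parent compound remaining determined; n ≥ 3.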

[6] = Solubility in pH 7.4 DPBS buffer; format: physicochemical
[7] = target: T2, Polyunsaturated fatty acid 5-lipoxygenase; test: Inhibition of 5-LOX in human PMNL assessed as reduction in 5-HETE and LTB4 formation pre-incubated for 15 mins before addition of AA and A23187 and measured after 10 mins by HPLC/UV assay
[8] = T>IC50 in Swiss CD-1 mouse at 3 mg/kg, po administered as single dose by LC-MS analysis; format: ADME, organism-based; conditions: in vivo; summary of the method: as §1
Mus musculus [9] = test: Anti-fibrotic activity in C57BL/6 mouse model of unilateral ureter obstruction-induced kidney inflammation and fibrosis assessed as inhibition of tubulo-interstitial fibrosis by measuring reduced fibrillar collagen at 3 mg/kg, ip dosed daily for 7 days by Sirius red staining method; format: functional, organism-based; conditions: time 7.0 day
Summary of the method: (§2)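 Mice with unilateral ureter obstruction to induce kidney inflammation and fibrosis, given compound or vehicle intraperitoneally. Ligated (UUO) and contralateral kidneys taken at day 7. Fibrosis read by AZAN and Sirius Red staining, with Sirius Red imaged under bright and polarized light. Macrophages detected by F4/80 staining, quantified as positive area. Col1a1, FN1, TNFα and Ccl2 mRNA measured in whole-kidney homogenates by real-time qRT-PCR normalized to GAPDH.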

Mus musculus [10] = test: Anti-fibrotic activity in C57BL/6 mouse model of unilateral ureter obstruction-induced kidney inflammation and fibrosis assessed as reduction in Col1a1 mRNA expression at 3 mg/kg, ip dosed daily for 7 days by real-time qPCR analysis; format: functional, organism-based; conditions: time 7.0 day; summary of the method: as §2
Mus musculus [11] = test: Anti-fibrotic activity in C57BL/6 mouse model of unilateral ureter obstruction-induced kidney inflammation and fibrosis assessed as reduction in FN1 mRNA expression at 3 mg/kg, ip dosed daily for 7 days by real-time qPCR analysis; format: functional, organism-based; conditions: time 7.0 day; summary of the method: as §2
Mus musculus [12] = test: Anti-fibrotic activity in C57BL/6 mouse model of unilateral ureter obstruction-induced kidney inflammation and fibrosis assessed as reduction in macrophage infiltration into the obstructed kidney at 3 mg/kg, ip dosed daily for 7 days by F4/80 antibody staining based assay; format: functional, organism-based; conditions: time 7.0 day; summary of the method: as §2

- half-life [1]: 1.3 h
- Tmax [2]: 1 h
- IC50 [3]: 1.2 nM
- IC50 [4]: 110 nM
- remaining at 1 h [5]: 50%
- solubility [6]: 3 µM (≈ 1.43 µg/mL)
- IC50 [7]: 210 nM
- T>IC50 [8]: 3 h
Compound: C[C@H](C#Cc1cccc(C(=O)NCCC(c2ccc(F)cc2)c2ccc(F)cc2)c1)N(O)C(N)=O
- Activity (Mus musculus [9]): Active
- Activity (Mus musculus [10]): Active
- Activity (Mus musculus [11]): Active
- Activity (Mus musculus [12]): Active
